Laboratory results reported in ChEMBL document CHEMBL4257586, “Polyheteroaryl Oxazole/Pyridine-Based Compounds Selected in Vitro as G-Quadruplex Ligands Inhibit Rock Kinase and Exhibit Antiproliferative Activity” (J Med Chem, 2018).
Activity calls are given as the source filed them. The calls are words filed in the database; no cut-off is given here.

Legend:
[1] = Drug uptake in human HeLa cell nucleus at 3.3 uM after 17 hrs imaged with 405 nm excitation by intrinsic fluorescence based assay; type: ADME, subcellular
How it was run: (§1)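 HeLa cells treated 17 h at 2 μM, or 3.3 μM for one analogue. Imaged by confocal microscopy with no added fluorophore, using 488 nm excitation, plus 405 nm excitation for the 3.3 μM treatment. Intrinsic compound fluorescence was compared with cell background near 510 nm.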

[2] = Drug uptake in human HeLa cell cytoplasm at 3.3 uM after 17 hrs imaged with 488 nm excitation by intrinsic fluorescence based assay; type: ADME, subcellular; how it was run: as §1
[3] = Drug uptake in human HeLa cell nucleus at 3.3 uM after 17 hrs imaged with 488 nm excitation by intrinsic fluorescence based assay; type: ADME, subcellular; how it was run: as §1
HeLa [4] = experiment: Cytotoxicity against human HeLa cell spheroids assessed as effect on ATP content at 1 to 4 uM administered at day 3 post expansion and measured on day 6 by bioluminescence based assay; type: functional
How it was run: (§2)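 HeLa cells plated at 800/well in ultralow-adherence plates; one spheroid formed within 24 h at 37 °C, 5% CO2, grown in complete medium. Drug added at day 3, at four concentrations per compound. Largest section area measured daily by confocal imaging, five spheroids per condition. ATP-based CellTiter-Glo 3D luminescence read at day 6 after dosing.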

A549 [5] = experiment: Cytotoxicity against human A549 cells assessed as presence of large vesicles at 2 uM after 24 to 48 hrs by Hoechst 33342 staining-based laser confocal microscopy; type: functional, cell-based
HeLa [6] = experiment: Cytotoxicity against human HeLa cell spheroids assessed as spheroid growth inhibition at 4 uM administered at day 3 post expansion and measured after […] by 3D-celltiter Glo assay relative to control; type: functional; how it was run: as §2
[7] = target: T1, Rho-associated protein kinase 2 (Homo sapiens, UniProt O75116); experiment: Inhibition of ROCK2 in human HeLa cells assessed as reduction in cofilin phosphorylation at Ser3 at 5 uM after 3 hrs by immunofluorescence assay; type: cell-based
T1 sequence (O75116 whole entry, looked up): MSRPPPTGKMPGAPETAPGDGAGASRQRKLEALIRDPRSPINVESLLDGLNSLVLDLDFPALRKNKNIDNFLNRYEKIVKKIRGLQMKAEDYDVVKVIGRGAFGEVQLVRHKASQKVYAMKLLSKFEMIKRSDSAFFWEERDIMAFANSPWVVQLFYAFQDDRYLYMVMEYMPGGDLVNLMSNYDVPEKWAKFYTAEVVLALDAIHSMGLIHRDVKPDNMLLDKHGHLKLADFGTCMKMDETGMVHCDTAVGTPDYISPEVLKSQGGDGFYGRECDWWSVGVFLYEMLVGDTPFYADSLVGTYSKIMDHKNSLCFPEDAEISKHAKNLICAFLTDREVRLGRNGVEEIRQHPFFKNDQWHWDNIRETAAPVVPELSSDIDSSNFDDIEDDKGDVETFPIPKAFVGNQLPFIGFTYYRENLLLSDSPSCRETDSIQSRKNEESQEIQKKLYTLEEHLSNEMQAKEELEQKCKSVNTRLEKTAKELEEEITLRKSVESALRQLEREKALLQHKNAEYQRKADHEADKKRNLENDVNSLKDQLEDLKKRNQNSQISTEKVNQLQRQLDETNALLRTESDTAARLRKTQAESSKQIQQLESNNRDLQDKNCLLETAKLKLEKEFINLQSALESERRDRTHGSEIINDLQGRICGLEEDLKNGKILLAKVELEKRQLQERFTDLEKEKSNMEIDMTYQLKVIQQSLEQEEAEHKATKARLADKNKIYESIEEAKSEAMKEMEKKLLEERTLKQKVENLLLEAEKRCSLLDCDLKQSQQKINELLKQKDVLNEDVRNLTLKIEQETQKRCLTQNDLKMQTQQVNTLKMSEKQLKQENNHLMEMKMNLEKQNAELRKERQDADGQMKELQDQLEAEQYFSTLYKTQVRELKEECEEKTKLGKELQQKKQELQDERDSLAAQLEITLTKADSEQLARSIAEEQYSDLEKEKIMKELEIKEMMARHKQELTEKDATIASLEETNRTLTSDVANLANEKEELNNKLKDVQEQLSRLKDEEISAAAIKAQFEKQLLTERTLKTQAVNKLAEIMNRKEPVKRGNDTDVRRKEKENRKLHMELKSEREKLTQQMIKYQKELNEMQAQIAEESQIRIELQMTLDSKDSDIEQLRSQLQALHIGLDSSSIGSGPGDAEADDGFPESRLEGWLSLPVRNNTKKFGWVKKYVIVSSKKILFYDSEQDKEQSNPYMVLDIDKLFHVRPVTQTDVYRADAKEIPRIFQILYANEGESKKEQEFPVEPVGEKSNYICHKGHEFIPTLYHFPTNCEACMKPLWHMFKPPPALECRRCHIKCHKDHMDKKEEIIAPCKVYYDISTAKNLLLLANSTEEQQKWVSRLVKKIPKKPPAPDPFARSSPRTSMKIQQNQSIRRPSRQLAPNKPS
How it was run: (§3)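 HeLa cells treated 3 h at 2 or 5 μM, with Y-27632 and untreated controls, then formaldehyde-fixed. Phospho-MYPT1 Thr853 or phospho-cofilin Ser3 immunostained with DNA. Confocal 0.5 μm slices plus z-projection, with acquisition settings fixed from the control.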

HeLa [8] = experiment: Induction of cell cycle arrest in human HeLa cells at 2 uM after 48 hrs by propidium iodide-staining based flow cytometry; type: functional
How it was run: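 HeLa cells serum-starved 96 h for synchronization, then released and treated 48 h. Fixed in ice-cold 70% ethanol 1 h, stained with propidium iodide 50 μg/mL plus RNase A 0.2 mg/mL for 15 min at 37 °C, and analyzed by FACS.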

[9] = Drug uptake in human HeLa cell cytoplasm at 3.3 uM after 17 hrs imaged with 405 nm excitation by intrinsic fluorescence based assay; type: ADME, subcellular; how it was run: as §1
A-375 [10] = experiment: Induction of double stranded DNA breaks in human A375 cells assessed as gamma-H2Ax phosphorylation at 2 uM after 24 to 48 hrs by Hoechst 33342 staining-based laser confocal microscopy; type: functional, cell-based
[11] = target: T1, Rho-associated protein kinase 2; experiment: Inhibition of ROCK2 in human HeLa cells assessed as reduction in MYPT1 phosphorylation at Thr853 at 5 uM after 3 hrs by immunofluorescence assay; type: cell-based; how it was run: as §3
[12] = target: T1, Rho-associated protein kinase 2; experiment: Inhibition of ROCK2 in human HeLa cells assessed as reduction in cofilin phosphorylation at Ser3 at 5 uM after 3 hrs by Western blot analysis; type: cell-based
How it was run: (§4)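 HeLa cells treated 3 h at 2 or 5 μM, then lysed in RIPA buffer with protease and phosphatase inhibitors. Western blot probed with anti-phospho-cofilin Ser3 and anti-actin (1/1000) on the same split membrane; luminescence detection.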

A549 [13] = experiment: Antiproliferative activity against human A549 cells after 72 hrs by MTS assay; type: functional, cell-based; settings: A549, 72 h
How it was run: (§5)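 Cells seeded at day 0 in 96-well plates, serial compound dilutions added at day 1; viable cells read 72 h after drug addition by MTS tetrazolium assay, in triplicate. IC50 taken as concentration halving cell growth. One first trial, then two additional experiments on selected compounds.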

HeLa [14] = experiment: Cytotoxicity against human HeLa cell spheroids assessed as cell growth inhibition at 570 nM administered at day 3 post expansion and […] by 3D-celltiter Glo assay; type: functional, cell-based; how it was run: as §2
A-431 = experiment: Antiproliferative activity against human A431 cells after 72 hrs by MTS assay; type: functional, cell-based; settings: A-431, 72 h; how it was run: as §5
M21 [15] = experiment: Antiproliferative activity against human M21 cells after 72 hrs by MTS assay; type: functional, cell-based; settings: M21, 72 h; how it was run: as §5
[16] = Drug uptake in human HeLa cell nucleus at 2 uM after 17 hrs imaged with 488 nm excitation by intrinsic fluorescence based assay; type: ADME, subcellular; how it was run: as §1
A549 [17] = experiment: Cytotoxicity against human A549 cells assessed as presence of large vesicles at 1 uM after 24 to 48 hrs by Hoechst 33342 staining-based laser confocal microscopy; type: functional, cell-based
HeLa [18] = experiment: Cytotoxicity against human HeLa cell spheroids assessed as effect on ATP content at 0.57 to 2 uM administered at day 3 post expansion and measured on day 6 by bioluminescence based assay; type: functional; how it was run: as §2
[19] = target: T1, Rho-associated protein kinase 2; experiment: Inhibition of ROCK2 in human HeLa cells assessed as reduction in cofilin phosphorylation at Ser3 at 2 uM after 3 hrs by immunofluorescence assay; type: cell-based; how it was run: as §3
HEK293 = experiment: Antiproliferative activity against HEK293 cells after 72 hrs by MTS assay; type: cell-based; settings: Homo sapiens, HEK293, 72 h; how it was run: as §5
[20] = Drug uptake in human HeLa cell cytoplasm at 2 uM after 17 hrs imaged with 488 nm excitation by intrinsic fluorescence based assay; type: ADME, subcellular; how it was run: as §1
NCI-H358 = experiment: Antiproliferative activity against human NCI-H358 cells after 72 hrs by MTS assay; type: functional, cell-based; settings: NCI-H358, 72 h; how it was run: as §5
A-375 [21] = experiment: Antiproliferative activity against human A375 cells after 72 hrs by MTS assay; type: functional, cell-based; settings: A-375, 72 h; how it was run: as §5
[22] = target: T1, Rho-associated protein kinase 2; experiment: Inhibition of ROCK2 in human HeLa cells assessed as reduction in cofilin phosphorylation at Ser3 at 2 uM after 3 hrs by Western blot analysis; type: cell-based; how it was run: as §4
M21 [23] = experiment: Antiproliferative activity against alpha5-integrin lacking human M21 cells after 72 hrs by MTS assay; type: functional, cell-based; settings: M21, 72 h; how it was run: as §5
HeLa [24] = experiment: Cytotoxicity against human HeLa cell spheroids assessed as cell growth inhibition at 300 nM administered at day 3 post expansion and measured […] by 3D-celltiter Glo assay; type: functional, cell-based; how it was run: as §2
HeLa [25] = experiment: Cytotoxicity against human HeLa cell spheroids assessed as effect on ATP content at 0.3 to 2 uM […] by bioluminescence based assay; type: functional
[26] = target: T1, Rho-associated protein kinase 2; experiment: Inhibition of ROCK2 (unknown origin) at 1 uM by ATP competition assay relative to control
How it was run: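 Single-point screen at 1 μM across a 50-kinase panel: recombinant enzymes, 33P-ATP radioactive filter-binding assay, duplicates, activity expressed relative to no-compound control.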

| IC50 (A549 [13]) | IC50 (A-431) | Drug uptake [16] | inhibition [19] | Drug uptake [20] | IC50 (NCI-H358) | IC50 (A-375 [21]) | inhibition [22] | Compound | IC50 (M21 [15]) | Activity (A549 [17]) | IC50 (M21 [23]) | also measured |
| --- | --- | --- | --- | --- | --- | --- | --- | --- | --- | --- | --- | --- |
| – | – | – | – | – | – | – | – | CN(C)CCOc1cc(-c2ncc(-c3cccc(-c4cnco4)n3)o2)nc(-c2ncc(-c3cccc(-c4cnco4)n3)o2)c1 | – | – | – | Drug uptake [1]: Active; Drug uptake [2]: Active; Drug uptake [3]: Active; Activity (HeLa [4]): Active; Activity (A549 [5]): Active; growth inhibition (GI) (HeLa [6]): 25%; inhibition [7]: Active; Activity (HeLa [8]): inactive; Drug uptake [9]: Active; Activity (A-375 [10]): inactive; inhibition [11]: Active; inhibition [12]: Active |
| 2710 nM | 645 nM | Active | Active | Active | 7700 nM | 440 nM | Active | c1cc(-c2cnco2)nc(-c2cnc(-c3cccc(-c4ncc(-c5cccc(-c6cnco6)n5)o4)n3)o2)c1 | 1560 nM | Active | 7240 nM | growth inhibition (GI) (HeLa [14]): Active; Activity (HeLa [18]): Active; IC50 (HEK293): 457 nM |
| 3950 nM | 541 nM | Active | Active | Active | 3750 nM | 592 nM | Active | c1cc(-c2cnco2)nc(-c2cnc(-c3cccc(-c4cccc(-c5ncc(-c6cccc(-c7cnco7)n6)o5)n4)n3)o2)c1 | 1580 nM | Active | 3570 nM | growth inhibition (GI) (HeLa [24]): Active; Activity (HeLa [25]): Active; inhibition [26]: 70% |
